Results reported in ChEMBL document CHEMBL3992538, “Hybrids of thienopyrimidinones and thiouracils as anti-tubercular agents: SAR and docking studies” (Eur J Med Chem, 2017).
Converted amounts (≈) assume the structure as drawn.

Key:
[1] = test system: Mycobacterium tuberculosis; assay: Antitubercular activity against dormant stage of Mycobacterium tuberculosis H37Ra ATCC 25177 infected in human THP1 cells after 12 days by nitrate reductase assay; assay type: functional; details: H37Ra ATCC 25177, 288 h
In short: (§1)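 Ex vivo test of H37Ra in THP-1 cells by nitrate reductase assay, absorbance read at 540 nm. Active stage incubated 8 days and dormant stage 12 days. H37Ra (ATCC 25177) grown in M. pheli medium to OD 1.0 and subcultured once from -70°C stock.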

[2] = test system: Mycobacterium tuberculosis; assay: Antitubercular activity against active stage of Mycobacterium tuberculosis H37Ra ATCC 25177 infected in human THP1 cells after 8 days by nitrate reductase assay; assay type: functional; details: H37Ra ATCC 25177, 192 h; in short: as §1
[3] = test system: Mycobacterium tuberculosis; assay: Antitubercular activity against dormant stage of Mycobacterium tuberculosis H37Ra ATCC 25177 after 12 days by XTT reduction menadione assay; assay type: functional; details: H37Ra ATCC 25177, 288 h
In short: (§2)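 M. tuberculosis H37Ra (ATCC 25177), grown to log phase (OD 1.0) in M. pheli medium from -70°C stock, subcultured once before inoculation. Incubation 8 days (active) or 12 days (dormant). XRMA read-out as absorbance at 470 nm.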

[4] = test system: Mycobacterium tuberculosis; assay: Antitubercular activity against active stage of Mycobacterium tuberculosis H37Ra ATCC 25177 after 8 days by XTT reduction menadione assay; assay type: functional; details: H37Ra ATCC 25177, 192 h; in short: as §2
[5] = Cytotoxicity against human THP1 cells assessed as growth inhibition by MTT assay; assay type: cell-based; details: THP-1 cells
In short: (§3)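 MTT assay in duplicate on THP-1 leukaemia, A549 lung adenocarcinoma, PANC-1 pancreatic adenocarcinoma and HeLa cervical carcinoma cells, all obtained from ECCC.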

[6] = Cytotoxicity against human A549 cells assessed as growth inhibition by MTT assay; assay type: cell-based; in short: as §3
[7] = Cytotoxicity against human PANC1 cells assessed as growth inhibition by MTT assay; assay type: cell-based; details: PANC-1 cells; in short: as §3
[8] = Cytotoxicity against human HeLa cells assessed as growth inhibition by MTT assay; assay type: cell-based; in short: as §3
[9] = Selectivity index, ratio of GI50 for human A549 cells to MIC for dormant stage of Mycobacterium tuberculosis H37Ra ATCC 25177 infected in human THP1 cells; assay type: toxicity, cell-based; details: read-out: Selectivity Index
In short: (§4)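 Selectivity index is the cytotoxic GI50 against the named human cell line divided by the antimycobacterial value. Activity counted as specific when SI >10.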

[10] = Selectivity index, ratio of GI50 for human A549 cells to MIC for dormant stage of Mycobacterium tuberculosis H37Ra ATCC 25177; assay type: toxicity; details: read-out: Selectivity Index; in short: as §4
[11] = Selectivity index, ratio of GI50 for human PANC1 cells to MIC for dormant stage of Mycobacterium tuberculosis H37Ra ATCC 25177 infected in human THP1 cells; assay type: toxicity, cell-based; details: PANC-1 cells, read-out: Selectivity Index; in short: as §4
[12] = Selectivity index, ratio of GI50 for human PANC1 cells to MIC for dormant stage of Mycobacterium tuberculosis H37Ra ATCC 25177; assay type: toxicity; details: PANC-1 cells, read-out: Selectivity Index; in short: as §4
[13] = Selectivity index, ratio of GI50 for human HeLa cells to MIC for dormant stage of Mycobacterium tuberculosis H37Ra ATCC 25177 infected in human THP1 cells; assay type: toxicity, cell-based; details: read-out: Selectivity Index; in short: as §4
[14] = Selectivity index, ratio of GI50 for human HeLa cells to MIC for dormant stage of Mycobacterium tuberculosis H37Ra ATCC 25177; assay type: toxicity, cell-based; details: read-out: Selectivity Index; in short: as §4
[15] = Selectivity index, ratio of GI50 for human A549 cells to MIC for active stage of Mycobacterium tuberculosis H37Ra ATCC 25177 infected in human THP1 cells; assay type: toxicity, cell-based; details: read-out: Selectivity Index; in short: as §4
[16] = Selectivity index, ratio of GI50 for human A549 cells to MIC for active stage of Mycobacterium tuberculosis H37Ra ATCC 25177; assay type: toxicity; details: read-out: Selectivity Index; in short: as §4
[17] = Selectivity index, ratio of GI50 for human PANC1 cells to MIC for active stage of Mycobacterium tuberculosis H37Ra ATCC 25177 infected in human THP1 cells; assay type: toxicity, cell-based; details: PANC-1 cells, read-out: Selectivity Index; in short: as §4
[18] = Selectivity index, ratio of GI50 for human PANC1 cells to MIC for active stage of Mycobacterium tuberculosis H37Ra ATCC 25177; assay type: toxicity; details: PANC-1 cells, read-out: Selectivity Index; in short: as §4
[19] = Selectivity index, ratio of GI50 for human HeLa cells to MIC for active stage of Mycobacterium tuberculosis H37Ra ATCC 25177 infected in human THP1 cells; assay type: toxicity, cell-based; details: read-out: Selectivity Index; in short: as §4
[20] = Selectivity index, ratio of GI50 for human HeLa cells to MIC for active stage of Mycobacterium tuberculosis H37Ra ATCC 25177; assay type: toxicity, cell-based; details: read-out: Selectivity Index; in short: as §4

Row | SMILES | MIC [1] [µg/mL] | MIC [2] [µg/mL] | MIC [3] [µg/mL] | MIC [4] [µg/mL] | GI50 [5] [µg/mL] | GI50 [6] [µg/mL] | GI50 [7] [µg/mL] | GI50 [8] [µg/mL] | selectivity ratio [9] | selectivity ratio [10] | selectivity ratio [11] | selectivity ratio [12] | selectivity ratio [13] | selectivity ratio [14] | selectivity ratio [15] | selectivity ratio [16] | selectivity ratio [17] | selectivity ratio [18] | selectivity ratio [19] | selectivity ratio [20]
1 | COc1cc(-c2nc(SCCCn3cnc4sc5c(c4c3=O)CCCC5)n(C)c(=O)c2C#N)cc(OC)c1OC | 21.5 (≈ 37.1 µM) | 26.9 (≈ 46.4 µM) | 26.1 (≈ 45 µM) | 27.9 (≈ 48.1 µM) | 89.7 (≈ 155 µM) | 95.7 (≈ 165 µM) | 24.8 (≈ 42.8 µM) | 70.7 (≈ 122 µM) | 4 | 4 | 1 | 1 | 3 | 3 | 4 | 3 | 1 | 1 | 3 | 3
2 | COc1cc(-c2nc(SCCCn3cnc4sc5c(c4c3=O)CCCC5)[nH]c(=O)c2C#N)cc(OC)c1OC | 26.1 (≈ 46.1 µM) | 28.8 (≈ 50.9 µM) | 23.4 (≈ 41.4 µM) | 25.4 (≈ 44.9 µM) | 97.6 (≈ 173 µM) | 91.4 (≈ 162 µM) | 52.8 (≈ 93.3 µM) | 55.7 (≈ 98.5 µM) | 3 | 4 | 2 | 2 | 2 | 2 | 3 | 4 | 2 | 2 | 2 | 2
3 | CCCCCc1cc2c(=O)n(CCCSc3nc(-c4cc(OC)c(OC)c(OC)c4)c(C#N)c(=O)[nH]3)cnc2s1 | 9.8 (≈ 16.8 µM) | > 30 | 12.3 (≈ 21.1 µM) | > 30 | > 100 | > 100 | 72.8 (≈ 125 µM) | 75.8 (≈ 130 µM) | > 10 | > 8 | > 7 | > 6 | 8 | 6 | > 3 | > 3 | > 2 | > 2 | 3 | 3
4 | CCCCCCc1cc2c(=O)n(CCCSc3nc(-c4cc(OC)c(OC)c(OC)c4)c(C#N)c(=O)[nH]3)cnc2s1 | 7.1 (≈ 11.9 µM) | > 30 | 8.7 (≈ 14.6 µM) | > 30 | 54.3 (≈ 91.1 µM) | 90.2 (≈ 151 µM) | 28.1 (≈ 47.2 µM) | 67 (≈ 112 µM) | 13 | 10 | 4 | 3 | 9 | 8 | < 3 | 3 | 1 | 1 | 2 | 2
5 | CCCCCn1c(SCCCn2cnc3sc4c(c3c2=O)CCCC4)nc(-c2cc(OC)c(OC)c(OC)c2)c(C#N)c1=O | > 30 | > 30 | > 30 | > 30 | > 100 | > 100 | > 100 | 73 (≈ 115 µM) | > 3 | > 3 | > 3 | > 3 | 2 | 2 | > 3 | > 3 | > 3 | > 3 | 2 | 2
6 | CCCCCCc1cc2c(=O)n(CCSc3nc(-c4cc(OC)c(OC)c(OC)c4)c(C#N)c(=O)[nH]3)cnc2s1 | 18.8 (≈ 32.3 µM) | 17.1 (≈ 29.4 µM) | 19.1 (≈ 32.8 µM) | 15.6 (≈ 26.8 µM) | 96.4 (≈ 166 µM) | 96.8 (≈ 166 µM) | 36.5 (≈ 62.7 µM) | 76.3 (≈ 131 µM) | 5 | 5 | 2 | 2 | 4 | 4 | 6 | 6 | 2 | 2 | 4 | 5
7 | CCCCCCCc1cc2c(=O)n(CCSc3nc(-c4cc(OC)c(OC)c(OC)c4)c(C#N)c(=O)[nH]3)cnc2s1 | 13.6 (≈ 22.8 µM) | 11.1 (≈ 18.6 µM) | 17.1 (≈ 28.7 µM) | 11.1 (≈ 18.6 µM) | 88.1 (≈ 148 µM) | 79.7 (≈ 134 µM) | 72.6 (≈ 122 µM) | 75.4 (≈ 127 µM) | 6 | 5 | 5 | 4 | 6 | 4 | 7 | 7 | 6 | 7 | 7 | 7
8 | CCCCCCCc1cc2c(=O)n(CCCSc3nc(-c4cc(OC)c(OC)c(OC)c4)c(C#N)c(=O)[nH]3)cnc2s1 | 6.91 (≈ 11.3 µM) | > 30 | 7.6 (≈ 12.5 µM) | > 30 | 68.2 (≈ 112 µM) | 90.5 (≈ 148 µM) | > 100 | 76.1 (≈ 125 µM) | 13 | 12 | > 14 | > 13 | 11 | 10 | < 3 | 3 | 3 | 3 | 3 | 3
9 | CCCc1cc2c(=O)n(CCCSc3nc(-c4cc(OC)c(OC)c(OC)c4)c(C#N)c(=O)[nH]3)cnc2s1 | 11.9 (≈ 21.5 µM) | > 30 | 19.1 (≈ 34.5 µM) | > 30 | > 100 | > 100 | > 100 | 52.5 (≈ 94.8 µM) | > 8 | > 5 | > 8 | > 5 | 4 | 3 | > 3 | > 3 | > 3 | > 3 | 2 | 2
10 | CCCCCCCCn1c(SCCCn2cnc3sc4c(c3c2=O)CCCC4)nc(-c2cc(OC)c(OC)c(OC)c2)c(C#N)c1=O | > 30 | > 30 | > 30 | > 30 | > 100 | > 100 | > 100 | > 100 | > 3 | > 3 | > 3 | > 3 | > 3 | > 3 | > 3 | > 3 | > 3 | > 3 | > 3 | > 3
